Measured values as given in ChEMBL document CHEMBL1127320, “Dual-action cephalosporins incorporating a 3'-tertiary-amine-linked quinolone” (J Med Chem, 1994).
Converted amounts (≈) assume the structure as drawn.

What was measured:
Streptococcus pneumoniae [1] = test: In vitro minimum inhibitory concentration was measured against Streptococcus pneumoniae 6301 strain; format: functional
Outline: (§1)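 Streptococci were tested on brain heart infusion agar plus 20 units/mL catalase, Proteus on Mueller-Hinton with 3% agar, and others on Mueller-Hinton agar. Inocula were 100-fold-diluted overnight cultures, about 3 × 10^4 CFU/spot, read after overnight incubation at 36 °C.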

Enterobacter cloacae [2] = test: Tested for its efficacy against systemic murine infection caused by Enterobacter cloacae 5699.; format: functional
[3] = Half life was measured as degradation by HPLC analysis.; format: ADME
Streptococcus pneumoniae [4] = test: Tested for its efficacy against systemic murine infection caused by Streptococcus pneumoniae 6301.; format: functional
Outline: (§2)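 CD1 Swiss albino mice (18-20 g) were infected intraperitoneally with 0.5 mL of diluted culture. Within 5 min they received 1.0 mL test solution subcutaneously at the dorsal neck, in dilutions spanning 250–0.05 mg/kg. P. aeruginosa groups received a second dose at 3 h. Groups were six mice. ED50 was calculated by Reed–Muench interpolation of cumulative survival.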

Klebsiella pneumoniae [5] = test: Tested for its efficacy against systemic murine infection caused by Klebsiella pneumoniae A; format: functional; outline: as §2
[6] = target: T1, Penicillin-binding protein 1B (Escherichia coli K-12) (UniProt P02919); test: Affinity for penicillin binding protein 1b of Escherichia coli UB1005 (DC0) was evaluated.; parameters: unit not given here
T1 sequence (whole entry): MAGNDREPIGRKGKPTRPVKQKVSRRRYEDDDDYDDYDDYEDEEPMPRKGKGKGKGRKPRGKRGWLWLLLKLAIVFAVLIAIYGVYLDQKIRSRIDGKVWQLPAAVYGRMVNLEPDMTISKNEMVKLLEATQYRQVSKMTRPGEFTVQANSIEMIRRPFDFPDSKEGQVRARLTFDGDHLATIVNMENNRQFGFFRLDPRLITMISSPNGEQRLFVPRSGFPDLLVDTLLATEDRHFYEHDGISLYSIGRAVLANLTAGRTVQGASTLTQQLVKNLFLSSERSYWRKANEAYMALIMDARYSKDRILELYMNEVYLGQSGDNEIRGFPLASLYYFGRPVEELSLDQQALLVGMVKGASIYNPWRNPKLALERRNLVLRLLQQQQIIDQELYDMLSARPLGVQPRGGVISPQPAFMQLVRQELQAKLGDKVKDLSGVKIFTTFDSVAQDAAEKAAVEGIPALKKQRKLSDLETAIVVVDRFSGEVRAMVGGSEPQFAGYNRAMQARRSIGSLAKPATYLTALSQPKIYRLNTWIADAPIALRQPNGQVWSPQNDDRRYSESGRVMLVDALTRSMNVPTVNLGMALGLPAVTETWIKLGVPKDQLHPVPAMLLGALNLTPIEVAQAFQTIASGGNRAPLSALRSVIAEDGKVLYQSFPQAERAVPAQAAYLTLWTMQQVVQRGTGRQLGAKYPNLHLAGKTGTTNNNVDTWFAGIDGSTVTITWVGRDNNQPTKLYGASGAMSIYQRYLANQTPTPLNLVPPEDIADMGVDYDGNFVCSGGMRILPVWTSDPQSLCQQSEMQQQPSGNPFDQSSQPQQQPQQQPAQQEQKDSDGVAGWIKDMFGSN
Outline: (§3)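 Solubilised membranes from sonicated E. coli UB1005 served as the binding-protein source. Binding was read as inhibition of [14C]penicillin G binding.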

Proteus mirabilis [7] = test: In vitro minimum inhibitory concentration was measured against Proteus mirabilis 90 strain.; format: functional; outline: as §1
Serratia marcescens [8] = test: Tested for its efficacy against systemic murine infection caused by Serratia marcescens SM.; format: functional; outline: as §2
[9] = tested on: Penicillin-binding protein 3 (Escherichia coli); test: Affinity for penicillin binding protein 3 of Escherichia coli UB1005 (DC0) was evaluated.; parameters: unit not given here
Staphylococcus aureus [10] = test: Tested for its efficacy against systemic murine infection caused by Staphylococcus aureus smith.; format: functional; outline: as §2
Streptococcus pyogenes [11] = test: In vitro minimum inhibitory concentration was measured against Streptococcus pyogenes 4 strain.; format: functional; outline: as §1
Pseudomonas aeruginosa [12] = test: Tested for its efficacy against systemic murine infection caused by Pseudomonas aeruginosa 8780.; format: functional; outline: as §2
[13] = target: T2, Peptidoglycan D,D-transpeptidase MrdA (Escherichia coli K-12) (UniProt P0AD65); test: Affinity for penicillin binding protein 2 of Escherichia coli UB1005 (DC0) was evaluated.; parameters: unit not given here; outline: as §3
T2 sequence (whole entry): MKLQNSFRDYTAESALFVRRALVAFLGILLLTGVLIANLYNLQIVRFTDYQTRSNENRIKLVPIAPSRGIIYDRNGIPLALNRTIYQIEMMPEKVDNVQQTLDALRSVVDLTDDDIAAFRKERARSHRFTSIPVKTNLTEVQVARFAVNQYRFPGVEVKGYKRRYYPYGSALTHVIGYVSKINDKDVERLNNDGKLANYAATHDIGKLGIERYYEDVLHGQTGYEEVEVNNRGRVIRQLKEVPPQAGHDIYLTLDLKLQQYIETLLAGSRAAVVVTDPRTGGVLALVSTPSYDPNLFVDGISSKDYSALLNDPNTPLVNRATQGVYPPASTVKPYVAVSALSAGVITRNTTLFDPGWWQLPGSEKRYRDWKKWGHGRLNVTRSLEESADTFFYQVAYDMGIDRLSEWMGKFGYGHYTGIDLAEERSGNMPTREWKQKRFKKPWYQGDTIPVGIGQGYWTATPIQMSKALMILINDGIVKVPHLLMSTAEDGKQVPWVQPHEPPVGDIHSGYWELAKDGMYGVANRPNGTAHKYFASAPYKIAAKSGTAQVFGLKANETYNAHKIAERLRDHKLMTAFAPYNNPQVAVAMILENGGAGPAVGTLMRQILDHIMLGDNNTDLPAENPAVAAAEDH

Serratia marcescens [14] = test: tested for its efficacy against systemic murine infection caused by Serratia marcescens SM.; format: functional; outline: as §2
Klebsiella pneumoniae [15] = test: tested for its efficacy against systemic murine infection caused by Klebsiella pneumoniae A; format: functional; outline: as §2
Streptococcus pneumoniae [16] = test: tested for its efficacy against systemic murine infection caused by Streptococcus pneumoniae 6301.; format: functional; outline: as §2
Staphylococcus aureus [17] = test: tested for its efficacy against systemic murine infection caused by Staphylococcus aureus smith.; format: functional; outline: as §2
Streptococcus pyogenes [18] = test: In vitro minimum inhibitory concentration was measured against Streptococcus pyogenes 4 strain.; (</=); format: functional
Outline: as §1, with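 “MICs were determined by agar dilution with 2-fold dilutions giving final 128–0.0156 µg/mL, extended to 0.000977 µg/mL where needed. Streptococci” for “Streptococci”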

Streptococcus pneumoniae [19] = test: In vitro minimum inhibitory concentration was measured against Streptococcus pneumoniae 6301 strain.; (</=); format: functional
Outline: as §1, with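 “MICs were determined by agar dilution with 2-fold dilutions giving final 128–0.0156 µg/mL, extended to 0.000977 µg/mL where needed. Streptococci” for “Streptococci”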

Proteus mirabilis [20] = test: In vitro minimum inhibitory concentration was measured against Proteus mirabilis 90 strain.; (</=); format: functional
Outline: as §1, with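 “MICs were determined by agar dilution with 2-fold dilutions giving final 128–0.0156 µg/mL, extended to 0.000977 µg/mL where needed. Streptococci” for “Streptococci”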

Enterobacter cloacae [21] = test: tested for its efficacy against systemic murine infection caused by Enterobacter cloacae 5699.; format: functional; outline: as §2
Pseudomonas aeruginosa [22] = test: tested for its efficacy against systemic murine infection caused by Pseudomonas aeruginosa 8780.

Compound `CO/N=C(\C(=O)N[C@@H]1C(=O)N2C(C(=O)O)=C(CN3CCN(c4cc5c(cc4F)c(=O)c(C(=O)O)cn5C4CC4)CC3)CS[C@H]12)c1csc(N)n1` has an MIC (Streptococcus pneumoniae [1]) of 0.063 µg/mL (≈ 0.0867 µM), an ED50 (Enterobacter cloacae [2]) of 14 mg/kg and a half-life [3] of 6 days. The ED50 (Streptococcus pneumoniae [4]) was 54 mg/kg, the ED50 (Klebsiella pneumoniae [5]) was 25 mg/kg and the Binding affinity [6] was greater than 100. For the same compound, the MIC (Proteus mirabilis [7]) was 2 µg/mL (≈ 2.75 µM), the ED50 (Serratia marcescens [8]) was 25 mg/kg and the Binding affinity [9] was 0.5. The ED50 (Staphylococcus aureus [10]) was greater than 100 mg/kg, the MIC (Streptococcus pyogenes [11]) was 0.063 µg/mL (≈ 0.0867 µM) and the ED50 (Pseudomonas aeruginosa [12]) was 38 mg/kg. For the same compound, the Binding affinity [13] was 100.
Compound `CO/N=C(\C(=O)N[C@@H]1C(=O)N2C(C(=O)O)=C(COC(C)=O)CS[C@H]12)c1csc(N)n1` [CEFOTAXIME] has an ED50 (Serratia marcescens [14]) of less than 25 mg/kg, an ED50 (Klebsiella pneumoniae [15]) of 45 mg/kg and an ED50 (Streptococcus pneumoniae [16]) of 69 mg/kg. It also gave an ED50 (Staphylococcus aureus [17]) of 6 mg/kg, an MIC (Streptococcus pyogenes [18]) of no more than 0.016 µg/mL and a Binding affinity [6] of 0.5. It also gave an MIC (Streptococcus pneumoniae [19]) of less than 0.016 µg/mL, an MIC (Proteus mirabilis [20]) of less than 0.016 µg/mL and an ED50 (Enterobacter cloacae [21]) of 50 mg/kg. It also gave an ED50 (Pseudomonas aeruginosa [22]) greater than 250 mg/kg and a Binding affinity [13] of 100.
